This is one part of a sample in which hits are shown more often than they occur.
T cruzi inh = T. cruzi replication inhibition; 300,000 tested, 1.4% active; AID 1885; T. cruzi beta-gal in NIH3T3, luminescence, 90 h; inhibition, % (concentration not given with the values);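 active = mean inhibition across valid replicates above about 55%, limit read from the data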;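 also: signal also drops with host cell toxicity which is not excluded here; 0% = plate median of DMSO wells and 100% = zero luminescence signal; higher percent means less beta-gal luminescence so fewer parasites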
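Incubation – ≥90 h infection period, 3 h prior cell attachment · System – NIH/3T3 fibroblasts plus reporter T. cruzi · Doses – compound pinned at 50 nL/well, DMSO · Read-out basis – percent inhibition of parasite-derived β-gal signal · Signal – luminescent β-galactosidase signal after 60 min lysis · Also added – 5000 T. cruzi trypomastigotes/well · Medium – Low-serum DMEM with 2% FBS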
NALP3 yeast inh = inhibitors of NALP3 inflammasome in yeast. Yeast reconstituted NLRP3/ASC/caspase-1, beta-gal luminescence, 24 h. inhibition, % at 10 µM. 330,000 tested, 0.39% active;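 active = inhibition of 50% or more; inactive = inhibition below 50%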;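 also: plate controls were induced DMSO wells for no effect and uninduced yeast grown without galactose for full effect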
Lmaj promast = inhibitors of Leishmania major promastigote growth | Leishmania major promastigotes, resazurin fluorescence viability | inhibition, % at 10 µM | 200,000 tested, 9% active; in the data active = inhibition above about 50%;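 also: promastigotes grown with compound for 44 hours at 28 °C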
NALP1 yeast inh = blocks the NALP1 inflammasome reconstituted in yeast | inhibition, % at 10 µM | AID 2071 | 280,000 tested, 0.61% active | S. cerevisiae NALP1/ASC/caspase-1 growth, X-gal OD620, 72 h; in the data active = inhibition mostly above about 24%, no sharp cut-off; inactive = mostly below about 32%
Calb FLC = affects C. albicans growth with fluconazole; C. albicans CaCi-2 + fluconazole, Alamar Blue growth, 48 h; growth inhibition, % (concentration not given with the values); 300,000 tested, 0.57% active; AID 1979;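 active = growth inhibition above about 58% in most replicates, limit read from the data, passing the limit was not always enough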;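 also: all wells also contain fluconazole at 8 µg/ml as a sub-toxic cotreatment; 0% = median of DMSO wells and 100% = median of geldanamycin control wells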
PolyA inh = yeast polyadenylation inhibition; S. cerevisiae SKY197-pL101 polyadenylation reporter, beta-gal luminescence; efflux-impaired pdr1/pdr3 knockout yeast; score 100 = 6 SD above DMSO; activity score, % at 12 µM; 300,000 tested, 0.02% active; AID 1875;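 active = lowest replicate activity score at least 50, where 100 means six control SD above control mean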;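 also: yeast exposed to compound for 9 h at 30 °C; higher score means more reporter readthrough which indicates perturbed polyadenylation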
* marks the source's active call; other numbers are inactive results.

How did Cc1nn(CC(=O)NC(C)C)c(C)c1[N+](=O)[O-] do in these assays?
T cruzi inh: 1; NALP3 yeast inh: -1; Lmaj promast: -7; NALP1 yeast inh: 21; Calb FLC: -7; PolyA inh: 18

How did CCC(Oc1ccccc1)C(=O)NCc1ccc(S(N)(=O)=O)cc1 (configuration not stated) do in these assays?
T cruzi inh: -2; NALP3 yeast inh: 2; Lmaj promast: -8; NALP1 yeast inh: 21; Calb FLC: -19; PolyA inh: 8

Results for N#C/C(C(=O)N1CCOCC1)=C1/SC(Cc2ccccc2Cl)C(=O)N1c1ccccc1 (configuration not stated) ?
T cruzi inh: -7; NALP3 yeast inh: 3; Lmaj promast: -8; NALP1 yeast inh: 34; Calb FLC: -7; PolyA inh: -6

What do the screens show for `Fc1ccc(OCCCCCN2CCCC2)cc1`?
T cruzi inh: 28; NALP3 yeast inh: 21; Lmaj promast: 87*; NALP1 yeast inh: -6; Calb FLC: -3; PolyA inh: 16

How did Cc1cc(NC(=O)c2cc([N+](=O)[O-])cc([N+](=O)[O-])c2)no1 do in these assays?
T cruzi inh: 55*; NALP3 yeast inh: 26; NALP1 yeast inh: 8; Calb FLC: 21; PolyA inh: -10

What do the screens show for `Cc1csc(NC(=O)c2cc([N+](=O)[O-])cc([N+](=O)[O-])c2)n1`?
T cruzi inh: 46; NALP3 yeast inh: 18; Lmaj promast: 94*; NALP1 yeast inh: 22; Calb FLC: -10; PolyA inh: -12

Results for CC(NCc1ccc(-c2ccccc2)cc1)C(O)c1ccccc1 (configuration not stated) ?
T cruzi inh: 11; NALP3 yeast inh: -1; Lmaj promast: 99*; NALP1 yeast inh: 23; Calb FLC: 1; PolyA inh: -2

Results for CC(C)C(=O)Nc1sc2c(c1-c1nc3ccccc3[nH]1)CCCC2 ?
T cruzi inh: 35; NALP3 yeast inh: 9; Lmaj promast: 61*; NALP1 yeast inh: -3; Calb FLC: 5; PolyA inh: 4

Results for CCOc1ccccc1NC(=O)/C(C#N)=C/c1c(C)nn(-c2ccc(F)cc2)c1Cl ?
T cruzi inh: -9; NALP3 yeast inh: 21; Lmaj promast: 73*; NALP1 yeast inh: 22; Calb FLC: -2; PolyA inh: 9

Results for COc1ccc(CCNC(=O)COC(=O)c2cc(OC)c(OC)cc2OC)cc1 ?
T cruzi inh: -3; NALP3 yeast inh: 1; Lmaj promast: -3; NALP1 yeast inh: -8; Calb FLC: 10; PolyA inh: -5

How did Cc1ccc(-c2noc(CSc3nnc(-c4ccncc4)n3-c3ccc(C)cc3)n2)cc1 do in these assays?
T cruzi inh: inconclusive; NALP3 yeast inh: -10; Lmaj promast: 14; NALP1 yeast inh: -12; Calb FLC: 6; PolyA inh: -3

Results for C/C(=N/NC(=O)c1cc(O)c(O)c(O)c1)c1ccc([N+](=O)[O-])cc1 ?
T cruzi inh: 18; Lmaj promast: -13; NALP1 yeast inh: 14; Calb FLC: 91*; PolyA inh: -1

How did O=S(=O)(Nc1ccon1)c1ccc(Br)s1 do in these assays?
T cruzi inh: -8; NALP3 yeast inh: 7; NALP1 yeast inh: 3; Calb FLC: -2; PolyA inh: 24

Results for Nc1cc(S(=O)(=O)Nc2cc(Cl)ccc2Cl)ccc1N1CCCC1 ?
T cruzi inh: -4; NALP3 yeast inh: -2; NALP1 yeast inh: 11; Calb FLC: -1; PolyA inh: -26

Results for O=C(NCCN1CCOCC1)c1ccc2c(c1)N(Cc1ccccc1)C(=O)CS2 ?
T cruzi inh: -3; NALP3 yeast inh: 9; Lmaj promast: 1; NALP1 yeast inh: -8; Calb FLC: 9; PolyA inh: 14

How did Fc1ccc(CN2CCCCCCC2)cc1 do in these assays?
T cruzi inh: -10; NALP3 yeast inh: -2; Lmaj promast: 46; NALP1 yeast inh: 13; Calb FLC: 2; PolyA inh: 14

What do the screens show for `COC(=O)c1ccccc1NC(=O)CSc1nc(N)cc(=O)[nH]1`?
T cruzi inh: 11; NALP3 yeast inh: 6; Lmaj promast: -8; NALP1 yeast inh: 12; Calb FLC: -8; PolyA inh: 12

How did COc1ccc(-c2nnc(-c3ccc(F)cc3)o2)cc1 do in these assays?
T cruzi inh: -17; NALP3 yeast inh: 26; NALP1 yeast inh: -1; Calb FLC: -5; PolyA inh: -2

Results for Cc1c(CCCN)c2ccccc2n1Cc1ccccc1 ?
T cruzi inh: 0; NALP3 yeast inh: 27; Lmaj promast: 92*; NALP1 yeast inh: 19; Calb FLC: -6; PolyA inh: 2

What do the screens show for `CCc1cc(OCCCCNCc2ccccc2)ccc1Cl`?
T cruzi inh: 23; NALP3 yeast inh: 22; Lmaj promast: 99*; NALP1 yeast inh: 63*; Calb FLC: -1; PolyA inh: -50

Results for FC(F)Oc1ccc(NC(=S)NCc2cccnc2)cc1 ?
T cruzi inh: -14; NALP3 yeast inh: 12; Lmaj promast: 7; NALP1 yeast inh: -1; Calb FLC: 20; PolyA inh: -12

How did COCCNC(=O)CSc1ccc(Cl)cc1 do in these assays?
T cruzi inh: -17; NALP3 yeast inh: -12; Lmaj promast: -2; NALP1 yeast inh: 16; Calb FLC: 2; PolyA inh: 12

How did COc1ccc(CCn2c(-c3cc([N+](=O)[O-])cc([N+](=O)[O-])c3)nc3nc4ccccc4nc32)cc1 do in these assays?
T cruzi inh: 57*; NALP3 yeast inh: 28; Lmaj promast: 89*; NALP1 yeast inh: 26; Calb FLC: inconclusive; PolyA inh: -22

What do the screens show for `Cc1cc(C)c[n+](C(C)C(=O)c2ccc(-c3ccccc3)cc2)c1` (configuration not stated)?
T cruzi inh: 19; NALP3 yeast inh: 10; Lmaj promast: 67*; Calb FLC: -16; PolyA inh: -18

What do the screens show for `CCOC(=O)C1CCCN(C(=O)c2cc3c(C)nc4ccccc4c3o2)C1` (configuration not stated)?
T cruzi inh: 0; NALP3 yeast inh: 6; Lmaj promast: 77*; NALP1 yeast inh: -7; Calb FLC: -11; PolyA inh: -12

What do the screens show for `CC1CCCCC12NC(=O)N(CC(=O)N1CCN(Cc3ccc(C#N)cc3)CC1)C2=O` (configuration not stated)?
NALP3 yeast inh: 8

Results for CCOc1ccc2c(C)nc(NC3=NC(C)(C)C=C(C)N3)nc2c1 ?
T cruzi inh: 37; NALP3 yeast inh: -5; Lmaj promast: 101*; NALP1 yeast inh: 18; Calb FLC: -2; PolyA inh: 14

Screens: PubChem, several laboratories
